{
  "source": "ChEMBL document CHEMBL1799940",
  "about": "“Isolation and synthesis of antiproliferative eupolauridine alkaloids of Ambavia gerrardii from the Madagascar Dry Forest” (J Nat Prod, 2011)",
  "key": {"[1]": {"tested_on": "A2780", "test": "Antiproliferative activity against human A2780 cells after 2 days by Alamar Blue assay", "type": "functional, cell-based", "details": "A2780, 48 h", "how_it_was_run": "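Drug-sensitive human ovarian cancer cell line; samples delivered in 1 μL of 100% DMSO per well rather than 20 μL of 1:1 DMSO–H2O. Otherwise run by a previously reported protocol.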"}, "[2]": {"tested_on": "NCI-H460", "test": "Antiproliferative activity against human H460 cells after 96 hrs by Cell Titre-Glo luminescent assay", "type": "functional, cell-based", "details": "NCI-H460, 96 h"}},
  "data": [
    {"compound": "Oc1ccc2c(c1)-c1nccc3ccnc-2c13", "values": [
      {"measurement": "IC50", "setting": "[1]", "value": 12.7, "unit": "µM"},
      {"measurement": "IC50", "setting": "[2]", "value": "> 10", "unit": "µM"}
    ]},
    {"compound": "COc1ccc2c(c1)-c1c3c-2nccc3cc[n+]1[O-]", "values": [
      {"measurement": "IC50", "setting": "[1]", "value": 54.3, "unit": "µM"},
      {"measurement": "IC50", "setting": "[2]", "value": "> 10", "unit": "µM"}
    ]},
    {"compound": "COc1cccc2c1-c1nccc3ccnc(c13)C2=O", "values": [
      {"measurement": "IC50", "setting": "[1]", "value": 10.3, "unit": "µM"},
      {"measurement": "IC50", "setting": "[2]", "value": 0.57, "unit": "µM"}
    ]},
    {"compound": "[O-][n+]1ccc2ccnc3c2c1-c1ccccc1-3", "values": [
      {"measurement": "IC50", "setting": "[1]", "value": 3.5, "unit": "µM"},
      {"measurement": "IC50", "setting": "[2]", "value": 1.77, "unit": "µM"}
    ]},
    {"compound": "COc1ccc2c(c1)-c1nccc3ccnc-2c13", "values": [
      {"measurement": "IC50", "setting": "[1]", "value": 11.1, "unit": "µM"},
      {"measurement": "IC50", "setting": "[2]", "value": "> 10", "unit": "µM"}
    ]},
    {"compound": "COc1ccc2c(c1)-c1nccc3cc[n+]([O-])c-2c13", "values": [
      {"measurement": "IC50", "setting": "[1]", "value": 50.3, "unit": "µM"},
      {"measurement": "IC50", "setting": "[2]", "value": "> 100", "unit": "µM"}
    ]},
    {"compound": "c1ccc2c(c1)-c1nccc3ccnc-2c13", "note": "[EUPOLAURIDINE]", "values": [
      {"measurement": "IC50", "setting": "[1]", "value": 35.7, "unit": "µM"},
      {"measurement": "IC50", "setting": "[2]", "value": "> 100", "unit": "µM"}
    ]},
    {"compound": "O=C1c2ccccc2-c2nccc3ccnc1c23", "note": "[SAMPANGINE]", "values": [
      {"measurement": "IC50", "setting": "[1]", "value": 0.6, "unit": "µM"},
      {"measurement": "IC50", "setting": "[2]", "value": 0.58, "unit": "µM"}
    ]}
  ]
}
